Only some compounds are listed: those with a hit (about 3.7% of all), similar ones and a draw of the others.
KCNQ1 inh: blocks the human KCNQ1 potassium channel; AID 2642; B-score at 10 µM; P51787; 310,000 compounds, 1.3% hits; CHO-K1 KCNQ1, FluxOR thallium flux fluorescence; active compounds read high;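 active = compounds whose thallium flux B-score, printed positive for inhibition, exceeds three library SD while starting fluorescence stays within three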;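 also: channel opened by potassium depolarization with thallium stimulus after 20 min compound exposure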
KCNK3 block: human KCNK3 channel inhibition, primary screen; O14649; CHO-KCNK3 thallium flux, FluxOR fluorescence; active compounds read low; B-score at 10 µM; 340,000 compounds, 0.84% hits;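 active = B-score under library mean minus 4 SD, starting fluorescence ratio at most library mean plus 5 SD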;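 also: more negative B-score means stronger inhibition of thallium flux through KCNK3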
Target sequence (O14649 whole entry, looked up): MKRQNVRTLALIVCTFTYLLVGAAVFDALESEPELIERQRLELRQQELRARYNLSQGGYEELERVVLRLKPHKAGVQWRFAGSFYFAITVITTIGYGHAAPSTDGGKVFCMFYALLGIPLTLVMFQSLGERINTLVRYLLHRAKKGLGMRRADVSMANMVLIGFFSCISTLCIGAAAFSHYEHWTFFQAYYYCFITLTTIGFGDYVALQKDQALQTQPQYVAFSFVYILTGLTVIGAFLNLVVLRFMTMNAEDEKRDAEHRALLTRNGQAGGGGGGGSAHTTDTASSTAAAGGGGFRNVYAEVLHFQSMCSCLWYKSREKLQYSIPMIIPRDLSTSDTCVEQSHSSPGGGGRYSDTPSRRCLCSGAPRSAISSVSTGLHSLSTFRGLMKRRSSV
hERG protect: compounds protecting human hERG from proarrhythmic drug block | AID 1511 | Q12809 | CHO-hERG, FluxOR thallium flux, dofetilide IC70 present | 310,000 compounds, 0.51% hits | activation (rescue from dofetilide block), less the hit threshold, % at 10 µM;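 active = activation above the mean of controls blocked by dofetilide plus 5 SD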;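 also: thallium influx through hERG after potassium depolarization seen as dye fluorescence rise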
KCNQ1 pot: potentiators or activators of human KCNQ1 potassium channel; P51787; CHO-K1 KCNQ1, thallium flux FluxOR fluorescence; active compounds read high; B-score at 10 µM; 310,000 compounds, 0.35% hits; AID 2648;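 active = fluorescence ratio B-score, a plate-corrected score, at least three library SD, with initial intensity B-score within 5 SD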
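Doses: Single concentration per compound, DMSO matched to controls | Test system: KCNQ1-transfected CHO-K1 cells | Timing: 90 min dye loading and 20 min compound exposure, both at room temperature | Measured by: Kinetic FluxOR thallium fluorescence, 10-s 1-Hz baseline, 110-s post-stimulus read | Medium: Assay buffer with matched DMSO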
KCNK9 inh: blocks the human KCNK9 two-pore domain potassium channel; B-score at 10 µM; Q9NPC2; 310,000 compounds, 1.2% hits; AID 488922; HEK293 KCNK9, FluxOR thallium flux fluorescence; active compounds read low;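 active = ratio B-score over 3 SD below the library mean, with starting fluorescence within 5 SD of its mean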;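 also: negative B-score means less thallium flux so channel inhibition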
Kir21 block: inhibitors of mouse Kir2.1 inward-rectifier potassium channel; 310,000 compounds, 0.85% hits; B-score at 10 µM; HEK293-Kir2.1, FluxOR thallium flux fluorescence; active compounds read low; P35561;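 active = fluorescence ratio B-score at or below minus 3 SD of library scores, with starting-brightness B-score within 2 SD, cut at about -4.2 in these data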;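 also: channel flux triggered by added potassium and thallium sulfate stimulus; B-score of peak minus minimum fluorescence over baseline after thallium stimulus; more negative B-score means stronger Kir2.1 block with less thallium influx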
KCNK9 block conf: human KCNK9 inhibitor confirmation; shares compounds with KCNK9 inh; HEK293 KCNK9 cells, FluxOR thallium flux fluorescence; inhibition, % at 10 µM; 4,900 compounds, 43% hits; AID 492992;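 active = thallium signal inhibited by more than 5 SD of the compound-free buffer control wells, on both duplicate plates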;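 also: 0% = assay buffer control wells without compound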
Kir2-1 spec: selectivity of KCNK9 modulators against mouse Kir2.1 | Kir2.1 cells, FluxOR thallium flux fluorescence | AID 492993 | shares compounds with KCNK9 inh | 4,900 compounds, 4% hits | inhibition, % at 10 µM;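 active = thallium signal drop more than 5 SD beyond the mean of the no-compound control wells, seen in both duplicate plates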;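 also: signal is fluorescence rise after thallium addition divided by baseline fluorescence; plate controls were assay buffer only for no effect and full block by chlorpromazine control for full effect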
KCNK9 uninduced: second counter-screen for KCNK9 modulators: effect in non-induced cells; shares compounds with KCNK9 inh; non-induced KCNK9-HEK293, FluxOR thallium flux; inhibition, % at 10 µM; 4,900 compounds, 40% hits;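 active = thallium signal drop beyond 5 SD of the untreated control mean, on both duplicate plates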;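 also: plate controls were buffer only IC0 wells for no effect and SID17386958 at its maximal inhibitory level for full effect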
Numbers without * were called inactive; i = inactive; · = not tested or not shown.

SMILES | KCNQ1 inh | KCNK3 block | hERG protect | KCNQ1 pot | KCNK9 inh | Kir21 block | KCNK9 block conf | Kir2-1 spec | KCNK9 uninduced
Cc1ccc(Nc2nc(CSc3nnc(-c4cccnc4)n3-c3ccccc3C)cs2)cc1 | i | i | -13.8 | i | -9.92* | 1.21 | i | i | i
CCOc1ccc(-n2c(SCC(=O)Nc3nccs3)nnc2-c2ccoc2C)cc1 | i | i | -6.0 | i | i | -0.03 | · | · | ·
CC(C)Cc1ccc(C(C)C(=O)OCC(=O)c2c[nH]c3ccccc23)cc1 (stereo unspecified) | i | i | -4.3 | i | -10.2* | -1.88 | 24.5%* | i | 41.5%*
Cc1ccc(C)c(OCc2cc(C(=O)N3CC[C@@H]4CCCC[C@H]4C3)no2)c1 | i | i | -12.6 | i | i | 0 | i | i | 23.5%*
NC(=O)c1ccc(NC(=O)C2CCCC2)cc1 | i | i | -5.2 | i | i | 0.95 | · | · | ·
Cc1ccc(NC(=O)CN(C)C(=O)COC(=O)CCS(=O)(=O)c2ccc(C)cc2)cc1 | i | i | -12.6 | i | i | -1.05 | · | · | ·
Cc1cccnc1NC(=O)c1ccc(Cl)c(S(=O)(=O)N2CCCCC2)c1 | i | i | -10.1 | i | i | -0.34 | · | · | ·
Cc1cc(NC(=O)C2CC(=O)N(c3cccc(Cl)c3)C2)no1 (stereo unspecified) | i | i | -2.5 | i | i | 0.8 | · | · | ·
CC(C)CN(Cc1cc(=O)oc2cc3c(cc12)CCCC3)CC(C)C | i | i | -13.6 | i | i | -5.03 | · | · | ·
COc1ccc(N2CCN(C(=O)CC34CC5CC(CC(C5)C3)C4)CC2)c([N+](=O)[O-])c1 | i | i | -3.7 | i | -12.3* | -0.06 | 66.5%* | i | i
COc1ccc(C2c3ccc4ccccc4c3Oc3ncn(CCO)c(=N)c32)cc1OC (stereo unspecified) | i | i | -10.4 | i | i | -1.75 | · | · | ·
COc1ccc(NC(=O)CN(C)Cc2cccs2)cc1Cl | i | -11.3* | -11.8 | i | -12.8* | -1.5 | 32.5%* | i | 33.0%*
CCCCNC(=S)N(CCN(C)C)Cc1cc2cc3c(cc2[nH]c1=O)OCCO3 | i | i | -9.0 | i | i | -0.55 | · | · | ·
Cc1ccnc(NC(=O)c2cc3cc(F)ccc3s2)c1 | i | i | -0.5 | i | i | -0.15 | · | · | ·
CCOC(=O)C1CCCN(C2=C(NS(=O)(=O)c3ccc(Br)cc3)C(=O)c3ccccc3C2=O)C1 (stereo unspecified) | i | i | -24.4 | i | i | -0.02 | · | · | ·
O=C(c1ccco1)N1CCN(c2c([N+](=O)[O-])nn(-c3cccc(Cl)c3)[n+]2[O-])CC1 | i | i | -10.2 | i | i | 0 | · | · | ·
COc1cc(/C=C2\C(=N)N3N=C(S(C)(=O)=O)SC3=NC2=O)cc(OC)c1OCCOc1cccc(C)c1 | i | i | -34.1 | i | i | 1.74 | i | i | i
CCS(=O)(=O)C1=NN2C(=N)/C(=C\c3ccc(OCCOc4cccc(OC)c4)c(OC)c3)C(=O)N=C2S1 | i | i | -26.1 | i | i | 0 | i | i | i
CC(=O)Nc1ccccc1N(C)S(=O)(=O)c1ccc(C)cc1 | i | i | -8.5 | i | -8.27* | -0.16 | i | i | i
CCCCn1c(NS(=O)(=O)c2ccc(C)cc2)c(S(=O)(=O)c2ccccc2)c2nc3ccccc3nc21 | i | i | -8.8 | 9* | i | -1.66 | i | i | i
CCN(CC(=O)Nc1c(F)cccc1F)C(=O)c1cccc(-n2cccc2)c1 | i | i | -19.6 | i | i | -0.61 | · | · | ·
CCN(c1cccc(C)c1)S(=O)(=O)c1ccc2c(c1)NC(=O)CCS2 | i | i | -7.3 | i | i | 0.77 | · | · | ·
N#Cc1ccccc1NC(=O)CN1C(=O)NC(Cc2c[nH]c3ccccc23)C1=O (stereo unspecified) | · | i | · | · | · | · | · | · | ·
N#Cc1cc2[nH]c3ccccc3c2[n+](-c2ccc([N+](=O)[O-])cc2)c1N | i | i | -4.6 | i | i | 1.21 | · | · | ·
S=c1[nH]nc(-c2cccs2)n1/N=C/c1cn(-c2ccccc2)nc1-c1ccccc1 | i | i | -3.7 | i | i | 1.24 | i | i | i
SMILES | KCNQ1 inh | KCNK3 block | hERG protect | KCNQ1 pot | KCNK9 inh | Kir21 block | KCNK9 block conf | Kir2-1 spec | KCNK9 uninduced
CCc1ccc(N=C2NC(=O)/C(=C/c3cc(OC)c(O)c(OC)c3)S2)cc1 | i | i | -11.2 | i | -8.78* | -0.11 | i | i | 33.5%*
CC(C(=O)NC1CCCC1)N(C(=O)c1ccc(-c2ccccc2)[nH]1)c1ccccc1F (stereo unspecified) | 6* | i | -18.6 | i | i | -1.21 | i | i | i
CSc1ccc(C(=O)C2CCCN(C(=O)c3cc(C)n(C)n3)C2)cc1 (stereo unspecified) | i | i | -6.0 | i | i | -0.22 | i | i | i
COc1ccccc1CNC(=O)c1ccccc1OCc1ccc(F)cc1 | i | i | -14.0 | i | -8.84* | -6.52* | 70.5%* | 39.0%* | 28.0%*
O=C(Oc1ccc2ccccc2c1Cl)N1CCCCCC1 | i | i | -5.3 | i | -12.8* | 0.19 | 37.0%* | i | 28.0%*
N#Cc1cc(N)ccc1Sc1ccc(Cl)cc1 | i | i | -5.8 | i | -8.51* | 0.18 | 38.0%* | i | 32.0%*
COc1ccc(NS(=O)(=O)c2cccc3nsnc23)cc1OC | i | i | -3.4 | i | i | 0 | · | · | ·
COc1ccc(NC(=O)CSCC(=O)Nc2cc(Cl)ccc2N2CCOCC2)cc1 | i | i | -19.7 | i | i | -0.87 | · | · | ·
CN(CC(=O)NCCc1ccc(F)cc1)Cc1cccs1 | i | i | -14.9 | i | i | -0.63 | · | · | ·
CC(C)(C)n1nnnc1C(c1cccnc1)N(Cc1ccccc1)Cc1cccs1 (stereo unspecified) | i | i | -8.4 | i | -12.7* | 0.2 | 45.5%* | i | 52.5%*

Screening results: PubChem, Johns Hopkins Ion Channel Center
